Calls of active or inactive are those of the source. The rule behind the calls is not given here.
How the values were obtained:
Mus musculus [1] = assay: Hepatotoxicity in BALB/c mouse liver at 60 mg/kg, ip administered as single dose measured 72 hrs post dose
Mus musculus [2] = assay: Reduction in PTEN mRNA expression in BALB/c mouse liver at 12 mg/kg, ip administered as single dose measured 72 hrs post dose; format: functional; settings: route intraperitoneal
Outline: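 Single ip injection at 12 or 60 mg/kg of phosphorothioate gapmer (14-base deoxy gap, two modified nucleotides per wing) against PTEN in Balb-c mice, n = 4/group. After sacrifice, liver PTEN mRNA reported as % down-regulation versus saline controls, and plasma ALT (IU/L) measured as the liver toxicity read-out.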

Mus musculus [3] = assay: Reduction in PTEN mRNA expression in ip dosed BALB/c mouse liver administered twice weekly for 3 weeks measured after 72 hrs post last dose; format: functional
Outline: (§1)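 Balb-c mice (n = 4/group) dosed ip twice a week for 3 weeks at 0.5, 1.5, 4.5 and 15 mg/kg of PTEN-targeting 14-mer phosphorothioate gapmer. Sacrifice 72 h after last dose. Liver PTEN mRNA by quantitative RT-PCR as % versus saline, with ED50 derived from dose-response. Plasma ALT (IU/L) recorded. Spleen weight given as fold increase over saline group.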

Mus musculus [4] = assay: Toxicity in BALB/c mouse assessed as increase in spleen weight at 1.5 mg/kg, ip administered twice weekly for 3 weeks measured after 72 hrs post last dose; format: organism-based; parameters: dose 1.5 mg/kg, route intraperitoneal; settings: in vivo
Outline: as §1

Mus musculus [5] = assay: Hepatoprotective activity in BALB/c mouse assessed as at 23 mg/kg, ip assessed as reduction of plasma alanine amino transferase levels after 72 hrs post dose; format: functional, organism-based; parameters: dose 23 mg/kg
Outline: (§2)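 Balb-c mice, 4 per group, one ip dose at 23 or 46 mg/kg of 14-mer fully phosphorothioate gapmer ASO targeting PTEN. Sacrifice 72 h after dosing. Liver PTEN mRNA quantified by quantitative RT-PCR, expressed as % down-regulation versus saline-treated animals. Plasma ALT (IU/L) measured after sacrifice.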

Mus musculus [6] = assay: Toxicity in BALB/c mouse assessed as increase in spleen weight at 15 mg/kg, ip administered twice weekly for 3 weeks measured after 72 hrs post last dose; format: organism-based; parameters: dose 15 mg/kg, route intraperitoneal; settings: in vivo
Outline: as §1

Mus musculus [7] = assay: Toxicity in BALB/c mouse assessed as increase in spleen weight at 4.5 mg/kg, ip administered twice weekly for 3 weeks measured after 72 hrs post last dose; format: organism-based; parameters: dose 4.5 mg/kg, route intraperitoneal; settings: in vivo
Outline: as §1

Mus musculus [8] = assay: Hepatoprotective activity in BALB/c mouse assessed as at 46 mg/kg, ip assessed as reduction of plasma alanine amino transferase levels after 72 hrs post dose; format: functional, organism-based; parameters: dose 46 mg/kg
Outline: as §2

Mus musculus [9] = assay: Reduction in PTEN mRNA expression in BALB/c mouse liver at 23 mg/kg, ip measured 72 hrs post dose by Rt-PCR; format: functional, organism-based; parameters: dose 23 mg/kg
Outline: as §2

Mus musculus [10] = assay: Reduction in PTEN mRNA expression in BALB/c mouse liver at 46 mg/kg, ip measured 72 hrs post dose by Rt-PCR; format: functional, organism-based; parameters: dose 46 mg/kg
Outline: as §2

Mus musculus [11] = assay: Hepatoprotective activity in BALB/c mouse assessed as reduction of plasma alanine amino transferase levels at 15 mg/kg, ip administered twice weekly for 3 weeks measured after 72 hrs post last dose; format: functional, organism-based; parameters: dose 15 mg/kg
Outline: as §1

Row | SMILES | Activity (Mus musculus [1]) | inhibition in vivo at 12 mg/kg (Mus musculus [2]) [%] | ED50 (Mus musculus [3]) [mg/kg] | inhibition (Mus musculus [3]) | Activity (Mus musculus [4]) | Activity (Mus musculus [5]) | Activity (Mus musculus [6]) | Activity (Mus musculus [7]) | Activity (Mus musculus [8]) | inhibition (Mus musculus [9]) | inhibition (Mus musculus [10]) | Activity (Mus musculus [11])
1 | Cc1cn([C@@H]2O[C@@]3(CO)CO[C@@H]2[C@@H]3OP(O)(=S)OC[C@@]23CO[C@@H]([C@H](n4cc(C)c(=O)[nH]c4=O)O2)[C@@H]3OP(O)(=S)OC[C@@]23CO[C@@H]([C@H](n4cnc5c(=O)[nH]c(N)nc54)O2)[C@@H]3OP(O)(=S)OC[C@@]23CO[C@@H]([C@H](n4ccc(N)nc4=O)O2)[C@@H]3OP(O)(=S)OC[C@@]23CO[C@@H]([C@H](n4cc(C)c(=O)[nH]c4=O)O2)[C@@H]3OP(O)(=S)OC[C@@]23CO[C@@H]([C@H](n4cnc5ncnc(N)c54)O2)[C@@H]3OP(O)(=S)OC[C@@]23CO[C@@H]([C@H]([n+]4c[nH]c5nc(N)[nH]c(=O)c54)O2)[C@@H]3OP(O)(=S)OC[C@@]23CO[C@@H]([C@H](n4ccc(N)nc4=O)O2)[C@@H]3OP(O)(=S)OC[C@@]23CO[C@@H]([C@H](n4ccc(N)nc4=O)O2)[C@@H]3OP(O)(=S)OC[C@@]23CO[C@@H]([C@H](n4cc(C)c(=O)[nH]c4=O)O2)[C@@H]3OP(O)(=S)OC[C@@]23CO[C@@H]([C@H](n4ccc(N)nc4=O)O2)[C@@H]3OP(O)(=S)OC[C@@]23CO[C@@H]([C@H](n4cc(C)c(=O)[nH]c4=O)O2)[C@@H]3OP(O)(=S)OC[C@@]23CO[C@@H]([C@H]([n+]4c[nH]c5nc(N)[nH]c(=O)c54)O2)[C@@H]3OP(O)(=S)OC[C@@]23CO[C@@H]([C@H]([n+]4c[nH]c5nc(N)[nH]c(=O)c54)O2)[C@@H]3OP(O)(=S)OC[C@@]23CO[C@@H]([C@H](n4cnc5ncnc(N)c54)O2)[C@@H]3OP(O)(=S)OC[C@@]23CO[C@@H]([C@H](n4cc(C)c(=O)[nH]c4=O)O2)[C@@H]3OP(O)(=S)OC[C@@]23CO[C@@H]([C@H](n4cc(C)c(=O)[nH]c4=O)O2)[C@@H]3OP(O)(=S)OC[C@@]23CO[C@@H]([C@H](n4cc(C)c(=O)[nH]c4=O)O2)[C@@H]3O)c(=O)nc1N (stereo partly drawn) | Toxic | 90 |  |  |  |  |  |  |  |  |  | 
2 | Cc1cn([C@@H]2O[C@@]3(COP(O)(=S)O[C@@H]4[C@H]5OC[C@]4(CO)O[C@H]5n4cc(C)c(=O)[nH]c4=O)CO[C@@H]2[C@@H]3OP(O)(=S)OC[C@@]23CO[C@@H]([C@H](n4cnc5c(N)ncnc54)O2)[C@@H]3OP(O)(=S)OC[C@@]23CO[C@@H]([C@H](n4cc(C)c(=O)[nH]c4=O)O2)[C@@H]3OP(O)(=S)OC[C@@]23CO[C@@H]([C@H](n4cnc5nc(N)[nH]c(=O)c54)O2)[C@@H]3OP(O)(=S)OC[C@@]23CO[C@@H]([C@H](n4cnc5nc(N)[nH]c(=O)c54)O2)[C@@H]3OP(O)(=S)OC[C@@]23CO[C@@H]([C@H](N4CCC(N)=NC4=O)O2)[C@@H]3OP(O)(=S)OC[C@@]23CO[C@@H]([C@H](n4cc(C)c(=O)[nH]c4=O)O2)[C@@H]3OP(O)(=S)OC[C@@]23CO[C@@H]([C@H](n4cnc5nc(N)[nH]c(=O)c54)O2)[C@@H]3OP(O)(=S)OC[C@@]23CO[C@@H]([C@H](n4ccc(N)nc4=O)O2)[C@@H]3OP(O)(=S)OC[C@@]23CO[C@@H]([C@H](n4cnc5c(N)ncnc54)O2)[C@@H]3OP(O)(=S)OC[C@@]23CO[C@@H]([C@H](n4cnc5nc(N)[nH]c(=O)c54)O2)[C@@H]3OP(O)(=S)OC[C@@]23CO[C@@H]([C@H](n4cc(C)c(N)nc4=O)O2)[C@@H]3OP(O)(=S)OC[C@@]23CO[C@@H]([C@H](n4ccc(=O)[nH]c4=O)O2)[C@@H]3O)c(=O)nc1N (stereo partly drawn) |  |  | 3.1 | Dose-dependent effect | Toxic | inactive | Non-toxic | Toxic | inactive |  |  | 
3 | Cc1cn([C@@H]2O[C@@]3(COP(O)(=S)O[C@H]4[C@H]5OC[C@]4(COP(O)(=S)O[C@H]4[C@H]6OC[C@]4(COP(O)(=S)O[C@H]4[C@H]7OC[C@]4(COP(O)(=S)O[C@H]4[C@H]8OC[C@]4(COP(O)(=S)O[C@H]4[C@H]9OC[C@]4(COP(O)(=S)O[C@H]4[C@H]%10OC[C@]4(COP(O)(=S)O[C@H]4[C@H]%11OC[C@]4([C@H](C)O)O[C@H]%11n4ccc(=O)[nH]c4=O)O[C@H]%10n4ccc(N)nc4=O)O[C@H]9n4cnc9c(N)ncnc94)O[C@H]8n4cc(C)c(=O)[nH]c4=O)O[C@H]7n4cnc7nc(N)[nH]c(=O)c74)O[C@H]6n4cnc6nc(N)[nH]c(=O)c64)O[C@H]5N4CCC(N)=NC4=O)CO[C@@H]2[C@@H]3OP(O)(=S)OC[C@@]23CO[C@@H]([C@H](n4cnc5nc(N)[nH]c(=O)c54)O2)[C@@H]3OP(O)(=S)OC[C@@]23CO[C@@H]([C@H](n4ccc(N)nc4=O)O2)[C@@H]3OP(O)(=S)OC[C@@]23CO[C@@H]([C@H](n4cnc5c(N)ncnc54)O2)[C@@H]3OP(O)(=S)OC[C@@]23CO[C@@H]([C@H](n4cnc5nc(N)[nH]c(=O)c54)O2)[C@@H]3OP(O)(=S)OC[C@@]23CO[C@@H]([C@H](n4ccc(N)nc4=O)O2)[C@@H]3OP(O)(=S)OC[C@@]23CO[C@@H]([C@H](n4ccc(=O)[nH]c4=O)O2)[C@@H]3O)c(=O)[nH]c1=O (stereo partly drawn) |  |  | 6 | Dose-dependent effect | Non-toxic | Active |  | Non-toxic | Active | inactive | Active | Active

Source: ChEMBL document CHEMBL1629539, “Configuration of the 5'-methyl group modulates the biophysical and biological properties of locked nucleic acid (LNA) oligonucleotides” (J Med Chem, 2010)
